CHT block: inhibitors of human choline transporter CHT | High affinity choline transporter 1 (Homo sapiens), Q9GZV3 | 310,000 compounds, 0.86% hits | B-score at 10 µM | CHT-expressing cells, membrane potential dye, choline response; stronger effect = lower value;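 active = B-score over 3 SD under the library average, and starting fluorescence ratio not unusually high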;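 note: choline stimulus applied at its EC90 after an EC20 pre-addition; B-score computed on integrated fluorescence ratio after choline addition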
Target sequence (Q9GZV3 whole entry, looked up): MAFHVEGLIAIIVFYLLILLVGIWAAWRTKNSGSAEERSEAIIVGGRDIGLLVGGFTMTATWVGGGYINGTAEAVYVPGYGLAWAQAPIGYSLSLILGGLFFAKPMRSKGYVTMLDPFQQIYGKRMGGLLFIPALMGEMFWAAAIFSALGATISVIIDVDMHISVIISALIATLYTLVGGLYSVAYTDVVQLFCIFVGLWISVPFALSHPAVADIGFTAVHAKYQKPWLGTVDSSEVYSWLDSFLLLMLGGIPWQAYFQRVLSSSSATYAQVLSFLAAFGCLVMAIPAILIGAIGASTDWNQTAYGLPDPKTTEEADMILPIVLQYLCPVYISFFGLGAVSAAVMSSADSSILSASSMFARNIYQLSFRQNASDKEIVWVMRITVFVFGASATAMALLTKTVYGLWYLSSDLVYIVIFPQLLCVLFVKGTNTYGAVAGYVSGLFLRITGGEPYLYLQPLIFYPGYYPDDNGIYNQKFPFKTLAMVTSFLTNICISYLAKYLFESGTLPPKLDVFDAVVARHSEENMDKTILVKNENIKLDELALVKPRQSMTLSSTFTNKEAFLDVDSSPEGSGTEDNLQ
T cruzi repl: inhibitors of intracellular T. cruzi growth, primary screen, luminescence, NIH3T3 host cells | T. cruzi beta-gal in NIH3T3, 90 h | AID 1885, 2009 | inhibition, % (no concentration beside the values) | 300,000 compounds, 1.4% hits;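 active = mean inhibition across valid replicates above about 55%, limit read from the data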;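 note: signal also drops with host cell toxicity which is not excluded here; 0% = plate median of DMSO wells and 100% = zero luminescence signal; higher percent means less beta-gal luminescence so fewer parasites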
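System – NIH/3T3 host cells with β-galactosidase reporter T. cruzi · Doses – single 50 nL compound addition per well in DMSO · Reagent – 5000 T. cruzi trypomastigotes/well · Medium – Low-serum DMEM with 2% FBS · Timing – ≥90 h infection period, 3 h prior cell attachment · Evaluation – parasite load inhibition, % · Technique – GalScreen luminescence, 60 min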
CHT PAM: CHT positive allosteric modulators, primary screen, cell-based, membrane potential dye, choline EC20 | B-score at 10 µM | High affinity choline transporter 1 (Homo sapiens), Q9GZV3 | 310,000 compounds, 0.49% hits | AID 488977, 2010 | CHT-expressing cells; stronger effect = higher value; LV-AA mutant CHT in HEK293 cells;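 active = initial fluorescence not abnormally high and integrated response B-score, plate-corrected, over 3 SD above library mean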
PolyA inh: polyadenylation inhibitors in yeast reporter cells, primary screen, luminescence, S. cerevisiae; activity score, % at 12 µM; S. cerevisiae SKY197-pL101 polyadenylation reporter, beta-gal luminescence; efflux-impaired pdr1/pdr3 knockout yeast; score 100 = 6 SD above DMSO; 300,000 compounds, 0.02% hits;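 active = lowest replicate activity score at least 50, where 100 means six control SD above control mean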;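 note: yeast exposed to compound for 9 h at 30 °C; higher score means more reporter readthrough which indicates perturbed polyadenylation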
CHT block conf: CHT inhibitors, confirmation, cell-based, membrane potential dye, duplicate. 2,400 compounds, 70% hits. shares compounds with CHT block. CHT-expressing cells, choline membrane potential dye; LV-to-AA substituted CHT, HEK293 cells. AID 493221, 2011. CHT activity remaining % of control (stronger effect = lower value), % at 10 µM;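 active = choline transporter activity left, mean of duplicates at 10 µM, below buffer-only control mean minus 3 SD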;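 note: depolarization triggered by choline at its EC90 following an EC20 pre-addition; 0% = hemicholinium-3 full block and 100% = buffer-only control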
HEK293 MPD ctr: membrane potential effects in parental HEK293, counter-screen for CHT inhibitor project, cell-based, membrane potential dye. shares compounds with CHT block. choline response; active = decrease or increase beyond buffer ±3SD. membrane potential ratio readout (active if shifted either direction beyond buffer ±3SD; no single direction) at 10 µM. 2,400 compounds, 4% hits. AID 493222, 2011;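 note: parental cells lack the transporter so any hit is non-specific; ratio is peak minus trough fluorescence over baseline after EC90 choline challenge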
* marks the source's active call; other numbers are inactive results; i = inactive; ? = inconclusive; . = not tested or not shown. Hits are enriched below; roughly 2.6% of the tested compounds scored in any of these assays.

SMILES	CHT block	T cruzi repl	CHT PAM	PolyA inh	CHT block conf	HEK293 MPD ctr
CCn1ncc(Cl)c1C(=O)NC(C)c1ccccc1 (stereo not given)	i	-10.8	i	-0.2	.	.
COc1ccc2ncc(S(=O)(=O)c3ccccc3)c(N3CCC4(CC3)OCCO4)c2c1	-5.86*	19.4	i	-17.2	51.8%*	i
CCOc1ccc(NC(=O)C2CCN(C(=O)C3CC(=O)N(c4ccc(C)cc4)C3)CC2)cc1 (stereo not given)	i	6.9	i	1.8	.	.
Cc1nn(C)c(C)c1CN(C)S(=O)(=O)c1ccc2ccccc2c1	-5.06*	.	i	.	50.9%*	i
COC(=O)c1sc(NC(=S)NNC(=O)c2c(Br)c(C)nn2C)c(C(=O)OC)c1C	-5.57*	-9.3	i	-12.5	i	i
COc1cc(C(=O)OCCN2CCOCC2)cc(OC)c1OC	i	-0.8	i	-5.7	.	.
CC[N+]1(CC)CC2=Cc3c(ccc4ccccc34)CC2C1 (stereo not given)	-6.41*	-1.6	i	13.8	45.8%*	i
CCN(CC)CCCNC(=O)c1cc(-c2ccc(Cl)c(Cl)c2)on1	-6.65*	29.4	i	-8.2	30.7%*	i
O=C(CN(CC1CCCO1)C(=O)CNS(=O)(=O)c1ccc(F)cc1)NCCc1ccccc1 (stereo not given)	i	2.5	i	2.0	.	.
CCCCCC(=O)Nc1c2c(nc3ccccc13)CCC2	i	-11.4	i	-4.4	.	.
CC(C)CCNC(=O)c1c(CSc2ccc(Cl)cc2)noc1C(=O)NCc1ccccc1	i	11.0	i	-27.2	.	.
CCN(CC)c1ccc(NC(=O)CNCc2ccccc2Cl)c(C)c1	-5.19*	19.0	i	-2.0	57.4%*	i
CCc1ccccc1NC(=O)CN(c1ccc(OC)cc1OC)S(=O)(=O)c1ccccc1	i	7.6	i	2.8	.	.
CCOC(=O)c1oc2nc(CC(C)C)c3c(c2c1N)CCCC3	-11.5*	14.4	i	-2.5	12.6%*	i
CCN1CCCC1CNC(=O)c1ccc2c(c1)N(Cc1ccccc1F)C(=O)c1ccccc1S2(=O)=O (stereo not given)	-5.31*	30.1	i	-6.4	54.5%*	i
CN(Cc1ccccc1)C(=O)COC(=O)c1cc(NS(=O)(=O)c2cccs2)ccc1O	-5.83*	-11.6	i	-1.7	i	i
Cc1ccc(NC(=O)Cn2nc(-c3ccco3)ccc2=O)cc1Cl	i	-22.1	i	3.0	.	.
CC(C)(C)C(=O)N1CCN(c2ccc(NC(=O)c3ccc4c(c3)OCCO4)cc2)CC1	-5.38*	3.0	i	4.6	65.8%*	i
C/C(=N\NC(=O)c1ccoc1C)c1cccc2ccccc12	-7.57*	-11.6	i	-9.1	i	i
Cc1ccc(CSc2nnc(SCC(=O)N/N=C/c3ccc(C(=O)O)cc3)s2)cc1	-5*	6.2	i	0.3	i	i
Cc1ccc(C(C)NC(=S)NCc2ccc(F)cc2)cc1C (stereo not given)	-5.15*	-1.9	i	-3.4	71.4%*	i
CC(C)(C)C(=O)Nc1ccc(/C=C/C(=O)c2ccco2)cc1	i	-0.3	i	-3.1	.	.
O=C1COc2ccc(S(=O)(=O)NCc3ccc(Cl)cc3)cc2N1	i	13.2	i	-8.2	.	.
O=C(OCc1ccccc1Cl)c1cccnc1Cl	i	-17.4	i	-21.8	.	.
CN1CCN(S(=O)(=O)c2ccc(NC(=O)c3ccccc3Cl)cc2)CC1	i	-26.2	i	30.6	.	.
SMILES	CHT block	T cruzi repl	CHT PAM	PolyA inh	CHT block conf	HEK293 MPD ctr
COc1ccc(NC(=O)CSc2nnc3ccc(-c4cccnc4)nn23)c(OC)c1	i	-1.9	i	11.5	.	.
CC1CCCN(CCCNC(=O)c2ccc3c(c2)N(Cc2ccccc2F)C(=O)c2ccccc2S3(=O)=O)C1 (stereo not given)	-7.12*	35.2	i	1.3	34.6%*	i
Cc1ccc(NC(=S)NNc2ccc([N+](=O)[O-])cc2S(=O)(=O)Nc2ccccc2C(=O)O)cc1C	-7.19*	1.5	i	-9.8	50.0%*	i
Cc1ccc(S(=O)(=O)Oc2ccccc2/C=C2/SC(=O)NC2=O)cc1	-5.97*	1.7	i	12.2	56.7%*	i
Oc1c(Br)cc(Br)cc1C=NCc1ccc(F)cc1	-7.07*	6.4	i	-57.4	56.7%*	i
COc1cc2c(cc1OC)/C(=C/C(=O)c1ccccc1F)NCC2	-5.3*	9.2	i	-5.4	51.8%*	i
O=C(NNc1cc(Br)c(O)c(Br)c1)c1ccccc1	-7.37*	53.6	i	17.4	47.3%*	i
O=C(Nc1cc2c3c(c1)CC(=O)N3CCC2)c1c(F)cccc1F	i	-2.7	i	-5.9	.	.
CCOc1cc(/C=C2\N=C(SC)SC2=O)cc([N+](=O)[O-])c1OC(C)=O	-5.2*	2.3	i	-21.8	65.4%*	i
CCC1CCCCN1C(=O)c1ccc(OC)c(OC2CCN(C(C)C)CC2)c1 (stereo not given)	i	23.3	i	-10.7	.	.
CC(C)C[C@H](NC(=O)C1CCN(C(=O)[C@H](Cc2ccccc2)NC(=O)OC(C)(C)C)CC1)C(=O)O	i	-5.1	i	8.6	.	.
O=C(O)c1ccccc1-c1ccccc1C(=O)Nc1ccc(-c2nc3cc(Cl)ccc3o2)cc1	-7.49*	1.1	i	0.5	55.3%*	i
COc1ccc(C(=O)CSc2[nH]c(=O)cc(C(F)(F)F)c2C#N)cc1	-13.8*	-1.3	i	16.1	44.5%*	i
CCN1CCn2c3c(c4cc(C)ccc42)CCCC31 (stereo not given)	i	7.3	i	5.4	.	.
COc1ccc(S(=O)(=O)N2CC(=O)Nc3ccccc32)cc1C	i	-2.6	i	?	.	.
NS(=O)(=O)c1ccc(CNC(=O)CCSCCC(=O)NCc2ccc(S(N)(=O)=O)cc2)cc1	i	-31.2	i	4.5	.	.
CC(O)CNc1nc(NCc2ccccc2)c2cnn(C)c2n1 (stereo not given)	i	4.4	i	2.3	.	.
COc1ccc(OC)c(NS(=O)(=O)c2ccc3c(c2)n(C)c(=O)n3C)c1	i	-0.7	i	2.9	.	.
CN(Cc1nc(-c2ccncc2)no1)S(=O)(=O)c1ccc(Cl)cc1	i	31.9	i	-13.0	.	.
Cc1cccc(N(CC(=O)NC2CCCCC2)C(=O)c2csnn2)c1	i	-9.9	i	-13.5	.	.
O=C(Nc1nnc(C2CC2)s1)C1COc2ccccc2O1 (stereo not given)	i	3.0	i	-3.7	.	.

Compound activity (PubChem BioAssay)
